High-throughput results deposited in PubChem by The Scripps Research Institute Molecular Screening Center.
An excerpt weighted towards active compounds, which were near 1.8% of everything screened.
DDE Tn7 FP inh: inhibitors of Tn7 peptide binding to fibrin DD(E), primary screen, biochemical, fluorescence polarization, human fibrin, Tn7 probe; Fibrinogen beta chain (Homo sapiens), P02675; FP displacement of FITC-Tn7 peptide from fibrin DD(E); 0% = median of compound wells per plate; inhibition, % at 8.3 µM; actives 0.13% (n = 370,000); AID 720508, 2013;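 active means inhibition above the mean of compounds falling within the control limits plus 3 SD of them, cut at about 14% in these data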;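 further: 0% = plate median of compound wells and 100% = 10 µM Aha-Tn7 peptide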
Target sequence (P02675 whole entry, looked up): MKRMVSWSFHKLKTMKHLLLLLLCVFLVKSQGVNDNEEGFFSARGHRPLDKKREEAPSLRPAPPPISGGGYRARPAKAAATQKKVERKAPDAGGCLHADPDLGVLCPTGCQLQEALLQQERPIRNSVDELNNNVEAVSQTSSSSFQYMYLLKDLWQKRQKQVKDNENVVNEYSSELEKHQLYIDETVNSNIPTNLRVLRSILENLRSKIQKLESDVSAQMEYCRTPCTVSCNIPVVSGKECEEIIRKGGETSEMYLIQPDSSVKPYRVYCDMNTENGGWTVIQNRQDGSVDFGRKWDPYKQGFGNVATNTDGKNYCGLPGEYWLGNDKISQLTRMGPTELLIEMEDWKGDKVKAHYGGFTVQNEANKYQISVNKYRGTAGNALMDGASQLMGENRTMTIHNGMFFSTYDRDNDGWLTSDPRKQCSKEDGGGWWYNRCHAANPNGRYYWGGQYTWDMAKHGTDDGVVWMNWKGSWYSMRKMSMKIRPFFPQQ
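Measure: % inhibition scaled between sample-field median and high-control FP; Test system: human fibrin DD(E); Quantity: 2 µM final DD(E) protein; Doses: one dose, 8.3 µM nominal; Schedule: compound with protein 10 min, then 3 h after probe, room temperature; Detection: fluorescence polarization; Medium: Tris buffer with calcium and detergent, pH 7.8.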
HTRA1 inh: HTRA1 serine protease inhibitors, primary screen, biochemical, fluorescence polarization, HTS; actives 0.5% (n = 340,000); inhibition, % at 5.96 µM; recombinant HTRA1, FP-rhodamine activity-based probe; Q92743; AID 504803, 2011; in the data active means inhibition above about 36%;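 further: 0% = enzyme with DMSO and 100% = wells lacking enzyme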
SIAE primary: human SIAE inhibitors, primary screen, biochemical, fluorescence polarization, FP-Rh probe, 1536-well HTS; SIAE FP-Rh probe binding; inhibition, % at 9.66 µM; actives 0.69% (n = 370,000);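 active means inhibition above a cutoff: mean of compounds within the control limits plus 3 SD of those, cut at about 17% in these data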;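 further: 0% = plate median of compound wells and 100% = probe without SIAE protein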
TCR-CD3 inh: inhibitors of human TCR-CD3 interaction, primary screen, biochemical, fluorescence, TAMRA-labeled TCR probe; inhibition, % at 9.4 µM; actives 0.37% (n = 360,000); AID 651800, 2012; in the data active means inhibition above about 19%;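 further: recombinant mutant TCR 2C K166C tagged with TAMRA read by polarization; 0% = receptor in buffer alone and 100% = receptor with positive control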
mABHD4 FP: ABHD4 inhibitors, primary screen, biochemical, fluorescence polarization, mouse. actives 0.54% (n = 370,000). purified mABHD4, FP-Rh probe fluorescence polarization. AID 720543, 2013. inhibition, % at 8.92 µM;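 active means inhibition exceeding the mean over every tested compound plus 3 SD, cut at about 30% in these data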;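 further: 0% = plate median of compound wells and 100% = S159A mutant with DMSO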
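Test system: mABHD4 protein; Read-out basis: % inhibition; Incubation: 45 min + 60 min at 25 °C; Repeats: single replicate; Technique: fluorescence polarization with parallel and perpendicular emission, 525/598 nm; Compound: 8.92 µM, single dose; Benchmarks: full inhibition S159A mutant plus DMSO, zero as sample-well median.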
DDE Tn6 FP inh: inhibitors of Tn6 peptide binding to fibrin DD(E), primary screen, biochemical, fluorescence polarization, human fibrin, Tn6 probe. Fibrinogen beta chain (Homo sapiens), P02675. Fibrin DD(E) TRITC-Tn6 fluorescence polarization displacement. AID 720509, 2013. actives 0.21% (n = 370,000). inhibition, % at 8.3 µM;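 active means inhibition above a per-campaign cutoff: mean of compounds within control limits plus 3 SD, cut at about 15% in these data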;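 further: 0% = median of all compound wells on the plate and 100% = blocking peptide control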
mABHD4 conf: ABHD4 inhibitors, retest, confirmation, biochemical, fluorescence polarization, mouse; actives 55% (n = 1,800); shares compounds with mABHD4 FP; purified mABHD4, FP-Rh probe fluorescence polarization; inhibition, % at 8.92 µM;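 active means mean inhibition across replicates above the hit cutoff set in the primary screen, cut at about 30% in these data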;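 further: 0% = wild-type ABHD4 with DMSO and 100% = catalytically dead S159A mutant with DMSO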
Active calls of the source: *.

`O=C(NCc1ccncc1)C1CCN(S(=O)(=O)c2cccc(C(F)(F)F)c2)CC1` gave DDE Tn7 FP inh 1.2, HTRA1 inh 2.0, SIAE primary 0.5, TCR-CD3 inh -11.8, mABHD4 FP -4.3 and DDE Tn6 FP inh 0.6.
`NC(Cc1ccc(Cl)cc1)c1csc(Nc2ccc(C(F)(F)F)cn2)n1` (stereo not drawn) gave DDE Tn7 FP inh 0.2, SIAE primary -2.3, TCR-CD3 inh 6.0, mABHD4 FP 32.3*, DDE Tn6 FP inh -1.9 and mABHD4 conf 30.3*.
Screening CC1(C)Nc2ccc(O)cc2-c2c1ssc2=S returned DDE Tn7 FP inh -5.1, HTRA1 inh 19.8, SIAE primary 2.7, TCR-CD3 inh -4.4, mABHD4 FP 36.6*, DDE Tn6 FP inh 5.9 and mABHD4 conf 32.5*.
`Cc1ccccc1-n1c(SCC(=O)N(C)C2CCS(=O)(=O)C2)nnc1-c1ccncc1` (stereo not drawn) gave DDE Tn7 FP inh 0.2, HTRA1 inh -1.1, SIAE primary 2.7, TCR-CD3 inh -3.5, mABHD4 FP 2.6 and DDE Tn6 FP inh 8.7.
Screening Nn1c(SCc2ccc(Br)cc2)nnc1-c1ccccn1 returned DDE Tn7 FP inh 7.1, HTRA1 inh 1.2, SIAE primary -4.5, TCR-CD3 inh 6.4, mABHD4 FP -2.7 and DDE Tn6 FP inh -1.0.
`O=c1[nH][nH]c2c([N+](=O)[O-])ccc(F)c12` gave DDE Tn7 FP inh -10.8, SIAE primary 0.0, TCR-CD3 inh 13.3, mABHD4 FP 36.3*, DDE Tn6 FP inh 2.7 and mABHD4 conf 33.7*.
For Cc1csc(=O)n1CC(=O)OCc1nnc(-c2ccc(Cl)cc2)o1 the results were DDE Tn7 FP inh -3.3, HTRA1 inh 6.7, SIAE primary 1.4, TCR-CD3 inh -2.9, mABHD4 FP 36.2*, DDE Tn6 FP inh -5.0 and mABHD4 conf 4.7.
For C=CCN1[C@H](CC(C)C)COc2cc(N3CCCC3)ccc2S1(=O)=O the results were DDE Tn7 FP inh 4.8, SIAE primary -1.3, mABHD4 FP 0.1 and DDE Tn6 FP inh -2.8.
For Cc1ccc(C(=O)NNC2=Nc3cccc4cccc2c34)cc1 the results were DDE Tn7 FP inh -8.2, HTRA1 inh 10.7, SIAE primary -2.3, TCR-CD3 inh -3.9, mABHD4 FP 30.0*, DDE Tn6 FP inh -2.7 and mABHD4 conf 22.7.
For O=C(C=Cc1ccco1)c1ccc([N+](=O)[O-])cc1 the results were DDE Tn7 FP inh -3.6, HTRA1 inh 1.9, SIAE primary 10.3, TCR-CD3 inh 4.6, mABHD4 FP 37.4*, DDE Tn6 FP inh -7.8 and mABHD4 conf 5.1.
Screening COc1cccc(-c2ccc(CC[C@H]3O[C@H]4CC[C@H](CO)O[C@H]4C[C@H]3NS(C)(=O)=O)cc2)c1 returned DDE Tn7 FP inh 2.5, SIAE primary -1.2, mABHD4 FP -2.1 and DDE Tn6 FP inh -1.9.
For CCC(C)Sc1cc(-c2nc3ccc(C)cn3c2NCc2ccccc2)ccc1OC (stereo not drawn) the results were DDE Tn7 FP inh -4.1, HTRA1 inh 14.1, SIAE primary 9.9, TCR-CD3 inh 2.3, mABHD4 FP 42.5*, DDE Tn6 FP inh -0.3 and mABHD4 conf 36.4*.
O=C(COC(=O)C(Cc1ccccc1)NC(=O)c1cccs1)NCc1ccccc1 (stereo not drawn) was read as DDE Tn7 FP inh 2.3, HTRA1 inh -3.1, SIAE primary 4.1, TCR-CD3 inh 2.9, mABHD4 FP -6.3 and DDE Tn6 FP inh 3.3.
For CC(CCc1ccc(O)cc1)NCCc1ccc(O)c(O)c1 (stereo not drawn) the results were DDE Tn7 FP inh -1.3, HTRA1 inh 32.0, SIAE primary 7.6, TCR-CD3 inh -9.2, mABHD4 FP 32.6*, DDE Tn6 FP inh -7.6 and mABHD4 conf 14.9.
For CC(=O)Nc1sc2c(c1-c1nc3ccccc3s1)CCN(C(C)C)C2 the results were HTRA1 inh -15.2.
For COc1ccc(N2CC(C(=O)N/N=C/c3c[nH]c4ccccc34)CC2=O)cc1 (stereo not drawn) the results were DDE Tn7 FP inh 3.5, HTRA1 inh 2.7, SIAE primary 1.4, TCR-CD3 inh 0.2, mABHD4 FP 4.0 and DDE Tn6 FP inh -4.5.
`CC(=O)NC(c1ccco1)c1cc(F)c2cccnc2c1O` (stereo not drawn) gave DDE Tn7 FP inh 1.2, HTRA1 inh 29.4, SIAE primary 7.8, TCR-CD3 inh 0.6, mABHD4 FP 11.4 and DDE Tn6 FP inh 2.9.
For F[B-](F)(F)COc1ccccc1 the results were DDE Tn7 FP inh -3.2, HTRA1 inh -3.2, SIAE primary 2.8, TCR-CD3 inh -0.8, mABHD4 FP 68.5*, DDE Tn6 FP inh 2.0 and mABHD4 conf 35.5*.
COC(=O)CSc1nnc(-c2n[nH]c3c2CCC3)n1N was read as DDE Tn7 FP inh -2.0, SIAE primary -5.8, mABHD4 FP 1.3 and DDE Tn6 FP inh -0.5.
CC1(C)CC(=O)N(CC(=O)N2CCN(c3cccc(Cl)c3Cl)CC2)c2ccccc2S1(=O)=O was read as DDE Tn7 FP inh 4.9, SIAE primary 2.9, mABHD4 FP -2.6 and DDE Tn6 FP inh 5.1.
O=C(O)CN1C(=O)/C(=C\c2cc([N+](=O)[O-])ccc2OCc2ccccc2Cl)SC1=S was read as DDE Tn7 FP inh 9.6, HTRA1 inh -55.1, SIAE primary -3.4, TCR-CD3 inh 3.7, mABHD4 FP 13.8 and DDE Tn6 FP inh -2.8.
`CCCCCN=C(N)N/N=C/c1c[nH]c2ccc(OC)cc12` gave DDE Tn7 FP inh 2.8, HTRA1 inh 11.9, SIAE primary -4.5, TCR-CD3 inh -3.8, mABHD4 FP 40.7*, DDE Tn6 FP inh -4.7 and mABHD4 conf 53.8*.
For Cc1ccccc1S(=O)(=O)NNC(=O)C(=O)NNc1ccccn1 the results were DDE Tn7 FP inh 1.9, HTRA1 inh 6.0, SIAE primary -3.9, TCR-CD3 inh -2.0, mABHD4 FP 34.9*, DDE Tn6 FP inh -3.4 and mABHD4 conf 33.3*.
